# SIRT5 inh = sirtuin-5 (human) deacylase inhibition; Purified SirT5, succinyl-peptide AMC, trypsin-coupled fluorescence; inhibition, % at 15 µM; 1.1% of 330,000 active; AID 652115; in the data active means inhibition above about 15%
# E-selectin induc = E-selectin induction on HUVECs | activation, % at 7.58 µM | 0.37% of 260,000 active | P16581 | HUVEC E-selectin immunofluorescence imaging; normalized: neutral wells 0, TNF-alpha wells 100;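 active means mean E-selectin-positive cell signal at least 10% of the positive control, reached in at least 60% of replicates, without over 20% cell loss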
#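 Material: HUVEC primary endothelial cells; Amount: 3,000 cells per well; Dosing: single concentration; Medium: EGM-2 growth medium on 0.1% gelatin-coated wells; Read-out basis: percent E-selectin-positive cells; Signal: immunofluorescence imaging; Control set: TNF-alpha, DMSO.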
# AF4-AF9 inh = inhibitors of human MLL-AF4/AF9 interaction. P42568. AlphaScreen, biotin-AF4 peptide binding to FLAG-AF9. inhibition, % at 10 µM. 0.47% of 350,000 active. AID 651704;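 active means every replicate reaching a set inhibition limit, whatever the replicate mean, cut at about 25% in these data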;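 further: 0% = plate neutral control median and 100% = total signal loss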
# S100A4 inh HTS = inhibitors of human S100A4 binding to myosin IIA peptide | P26447 | S100A4/TAMRA-MyoIIA peptide fluorescence polarization | inhibition, % at 10.7 µM | 0.14% of 360,000 active;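 active means mean inhibition of at least 70% across replicates, with every replicate also reaching that level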
#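 Material: S100A4 monomer protein / Buffer or medium: 50 mM HEPES pH 7.2, 10 mM CaCl2, 100 mM KCl / Times: 5 min incubation before reading / Benchmarks: neutral control DMSO, positive control TFP / Reagent: labelled myosin peptide probe, 5 nM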
# rRNA inh HTS = selective bacterial rRNA inhibition in E. coli; E. coli WT GFP vs humanized-ribosome RFP mutants, fluorescence, 24 h; hits give low values; DMSO median 0, no signal -100; GFP signal change (wild-type ribosome), % (concentration not given with the values); 1.6% of 350,000 active; AID 720706;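 active means significant combined selectivity score with lowered wild-type GFP, culture density cut under 30%, mutant RFP and density less affected; inactive means any of these conditions unmet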
# ERAP1 inh = blocks human ERAP1 aminopeptidase activity; recombinant ERAP1, Leu-AMC fluorescence, 60 min; Q9NZ08; 0.15% of 340,000 active; inhibition, % at 10.7 µM;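 active means mean replicate inhibition of at least 30%, or all replicates individually reaching that 30% level; inactive means mean below 30% and not every replicate reaching it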;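 further: 0% = neutral control wells and 100% = L-leucinethiol positive control wells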
# Target sequence (Q9NZ08 whole entry, looked up): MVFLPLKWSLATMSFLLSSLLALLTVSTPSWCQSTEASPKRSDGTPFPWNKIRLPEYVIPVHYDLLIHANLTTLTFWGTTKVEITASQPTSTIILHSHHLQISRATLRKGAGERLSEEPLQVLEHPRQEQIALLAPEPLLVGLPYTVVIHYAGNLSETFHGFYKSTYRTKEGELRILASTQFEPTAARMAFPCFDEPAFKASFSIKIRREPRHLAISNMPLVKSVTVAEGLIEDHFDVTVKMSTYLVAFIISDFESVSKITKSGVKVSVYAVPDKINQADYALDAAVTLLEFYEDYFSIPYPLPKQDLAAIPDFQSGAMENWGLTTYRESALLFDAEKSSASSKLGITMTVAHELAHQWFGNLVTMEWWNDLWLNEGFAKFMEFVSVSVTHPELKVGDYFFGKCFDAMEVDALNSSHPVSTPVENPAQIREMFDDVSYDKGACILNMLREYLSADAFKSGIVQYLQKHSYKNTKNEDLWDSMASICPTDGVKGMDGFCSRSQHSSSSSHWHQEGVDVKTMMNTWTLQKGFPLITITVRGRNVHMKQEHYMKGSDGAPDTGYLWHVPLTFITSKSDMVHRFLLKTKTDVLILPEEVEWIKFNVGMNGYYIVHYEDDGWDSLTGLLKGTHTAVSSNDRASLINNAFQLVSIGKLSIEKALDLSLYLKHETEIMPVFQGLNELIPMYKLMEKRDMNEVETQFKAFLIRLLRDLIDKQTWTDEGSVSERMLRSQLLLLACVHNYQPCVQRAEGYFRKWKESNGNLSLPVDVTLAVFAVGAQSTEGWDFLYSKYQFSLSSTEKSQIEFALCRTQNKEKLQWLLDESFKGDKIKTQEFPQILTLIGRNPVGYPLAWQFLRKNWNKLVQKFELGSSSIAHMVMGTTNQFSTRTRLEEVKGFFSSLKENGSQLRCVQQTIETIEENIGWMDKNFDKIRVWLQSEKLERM
# The depositor's hits bear a star; . = no result shown; + = active, no number; ! = repeats disagree. Most compounds without a hit are left out; they make up all but 3.4% or so of the library.
SMILES,SIRT5 inh,E-selectin induc,AF4-AF9 inh,S100A4 inh HTS,rRNA inh HTS,ERAP1 inh
C[C@@H]1CN([C@H](C)CO)C(=O)c2cc(C#Cc3cccnc3)cnc2O[C@@H]1CN(C)C,12.3,0.0,-8.7,0.2,4.4,2.3
Cc1sc2ncnc(N3CCCC(C)C3)c2c1C (centres undefined),-0.9,-0.1,0.2,-3.0,-28.0*,0.5
COC(=O)[C@@]1(Cc2ccccc2)N=C(c2ccc(OCCCO)cc2)O[C@H]1c1ccccc1CN=[N+]=[N-],19.5*,.,10.1,-44.7,.,-0.2
CC[n+]1c(/C=C/N(C)c2ccccc2)oc2ccccc21,5.2,-2.5,4.4,-8.0,-18.9*,3.7
C[C@H]1CN([C@@H](C)CO)C(=O)c2c(c3ccccc3n2C)-c2ccccc2CO[C@H]1CN(C)Cc1cccc2c1OCCCO2,21.4*,-1.8,2.7,6.5,-5.8,1.4
Cc1c(C)n(CC(O)CNc2ccccc2)c2ccccc12 (centres undefined),3.4,.,25.7*,-4.7,-57.0,0.6
Cc1ccc(S(=O)(=O)N(C)C[C@H]2Oc3c(NS(=O)(=O)c4cccs4)cccc3C(=O)N([C@H](C)CO)C[C@H]2C)cc1,-0.3,-0.2,-0.5,-12.7,-3.4,2.0
C[C@@H]1CN([C@H](C)CO)C(=O)Cc2cc(NC(=O)c3ccncc3)ccc2O[C@H]1CN(C)S(=O)(=O)c1ccc(F)cc1,1.7,-0.3,-0.3,-19.4,-3.7,-0.1
Cc1noc(C)c1S(=O)(=O)N(C)C[C@@H]1Oc2ccc(NC(=O)Nc3ccc4c(c3)OCO4)cc2CC(=O)N([C@@H](C)CO)C[C@H]1C,4.7,-4.5,11.5,4.0,-2.2,-0.3
O=C(N[C@@H]1CC[C@H](CCNS(=O)(=O)c2ccccc2)O[C@H]1CO)c1cccnc1,-2.7,-0.9,-2.5,-5.8,2.9,-1.6
Cc1cc(/C=N/NC(=O)c2cccc(N(C)C)c2)c(C)n1-c1cc(C(=O)O)cc(C(=O)O)c1,20.4*,.,-2.6,-2.2,16.1,1.8
N#C/C(=C/c1ccccc1[N+](=O)[O-])c1nc(C2CC2)cs1,-0.7,0.0,25.8*,6.5,-31.4,-2.2
CC[N+](C)(CC)CC(=O)OCC1C(C)C=C(C)CC1C (centres undefined),5.5,0.0,-4.8,1.5,4.6,105.8*
C[C@@H]1CN([C@H](C)CO)C(=O)Cc2cc(NC(=O)Nc3ccccc3)ccc2O[C@@H]1CN(C)C,3.2,45.5*,-1.7,0.6,9.8,-4.7
COc1ccccc1S(=O)(=O)N(C)C[C@@H]1Oc2cc(C#CCC(C)C)ccc2S(=O)(=O)N([C@@H](C)CO)C[C@H]1C,29.9*,.,1.8,-2.5,5.4,3.4
COC(=O)c1ccccc1NC1c2ccccc2C(=O)N1c1cccnc1 (centres undefined),-3.5,.,54.9*,-3.4,-3.7,4.8
C[C@H](CO)N1C[C@H](C)[C@@H](CN(C)Cc2ccc(-c3ccccc3)cc2)Oc2ccc(NS(=O)(=O)c3cn(C)cn3)cc2CC1=O,.,.,.,.,6.3,.
COc1ccc(OC)c(CN2CCN(C(=O)c3ccc(C)c(S(=O)(=O)Nc4ccccc4OC)c3)CC2)c1,4.1,8.5,32.7*,-1.9,-3.2,-0.3
C[C@@H]1CN([C@@H](C)CO)C(=O)c2cc(C#CCN(C)C)cnc2O[C@@H]1CN(C)C(=O)Nc1cccc(F)c1,-1.3,0.1,1.8,9.4,5.2,-5.0
O=c1ccc2[n+]([O-])c3ccc(O)cc3oc-2c1,11.1,192.9*,42.7*,+,6.9,.
O=C(C[C@@H]1CC[C@H]2[C@@H](COC[C@H](O)CN2S(=O)(=O)c2ccccc2)O1)NCC1CCCCC1,-17.2,-0.2,39.4*,21.6,-5.9,1.6
O=C(C[C@H]1C=C[C@@H](NC(=O)c2ccncc2)[C@@H](CO)O1)Nc1ccccc1,2.7,-0.2,-5.5,23.0,1.7,-2.3
C[C@@H]1CCCCO[C@@H](CN(C)CC2CCCCC2)[C@@H](C)CN([C@H](C)CO)C(=O)c2cc(NS(=O)(=O)c3cn(C)cn3)ccc2O1,3.4,0.2,-7.3,132.6*,0.0,-5.8
O=C(/C=C/c1ccccc1)Nc1cccnc1Oc1ccccc1F,2.3,-0.3,1.6,-1.2,-16.4*,-1.2
COc1ccccc1S(=O)(=O)N(C)C[C@@H]1Oc2cc(C#CCC(C)C)ccc2S(=O)(=O)N([C@@H](C)CO)C[C@@H]1C,27.8*,.,4.1,0.0,-0.7,-6.5
SMILES,SIRT5 inh,E-selectin induc,AF4-AF9 inh,S100A4 inh HTS,rRNA inh HTS,ERAP1 inh
CCOc1ccccc1N1CCN(C(=O)CC(C)(C)C)CC1,1.8,4.5,-3.7,7.9,-6.8,-2.9
CCCCCCCCCCCCCCCC[N+](C)(C)CC,7.3,1.6,-0.1,3.2,-58.0,77.5*
CC(=O)N1CCN(c2ccccc2NC(=O)c2ccc(Br)o2)CC1,27.1*,-0.5,3.5,0.1,-10.9,-2.4
COc1ccc(S(=O)(=O)N(C)C[C@H]2Oc3ccc(NC(=O)Nc4ccccc4)cc3C(=O)N([C@@H](C)CO)C[C@H]2C)cc1,12.6,-0.1,1.5,-5.6,-2.2,0.8
COc1ccc(S(=O)(=O)Nc2ccc3c(c2)C(=O)N([C@H](C)CO)C[C@H](C)[C@@H](CN(C)Cc2ccc4c(c2)OCO4)O3)cc1,-3.0,-0.1,-0.8,1.9,-3.5,1.1
CCOC(=O)/C(=N\Nc1ccc(C(C)=O)cc1)c1csc(Nc2ccccc2)n1,.,0.0,.,.,.,.
C[C@@H]1CN([C@@H](C)CO)C(=O)c2cc(-c3cccc(F)c3)cnc2O[C@H]1CN(C)C(=O)c1ccccn1,-5.1,-0.3,-1.0,13.6,1.6,-0.8
COc1ccccc1CN(Cc1cc2cc(C)cc(C)c2[nH]c1=O)Cc1nnnn1CC1CCCO1 (centres undefined),2.3,.,-3.4,-2.3,7.5,5.3
C[C@@H]1CCCCO[C@H](CN(C)C(=O)Nc2ccc3c(c2)OCO3)[C@H](C)CN([C@@H](C)CO)C(=O)c2cc(NC(=O)C3CCCCC3)ccc2O1,4.6,0.2,3.2,-4.2,0.2,-0.2
Cc1ccn2cc(-c3cccc(S(=O)(=O)N4CCCCC4)c3)nc2c1,0.9,.,-1.8,-1.2,-44.0*,-0.5
COCc1cc(/C=N\NC(=O)COc2ccc(Cl)cc2)ccc1OC,.,1.3,.,.,.,.
C[C@@H]1CN([C@@H](C)CO)C(=O)c2cc(NC(=O)CCC(F)(F)F)ccc2O[C@@H](C)CCCCO[C@H]1CN(C)Cc1ccc(C(F)(F)F)cc1,8.6,0.0,0.4,-1.5,2.2,-1.6
Cc1ccc(-c2ccc3c(c2)O[C@@H](CN(C)C(=O)CC2CC2)[C@@H](C)CN([C@H](C)CO)S3(=O)=O)cc1,6.0,-2.4,-0.7,16.8,-13.4,3.8
CC(=O)N(C)C[C@H]1Oc2ccc(NC(=O)NC(C)C)cc2CC(=O)N(C)C[C@@H]1C,.,.,.,.,4.7,.
C[C@H]1CN([C@@H](C)CO)C(=O)c2cc(NC(=O)NC3CCCCC3)ccc2O[C@@H]1CN(C)Cc1ccc(C(=O)O)cc1,-2.3,-1.6,-2.9,95.6*,3.0,1.4
O=C(C[C@@H]1CC[C@H]2[C@@H](COC[C@@H](O)CN2S(=O)(=O)c2ccccc2)O1)Nc1ccc(-c2ccccc2)cc1,-0.5,0.7,-2.6,2.7,-23.9,1.8
Oc1c(C(Nc2ccccn2)c2cccnc2)cc(Cl)c2cccnc12 (centres undefined),2.7,.,42.8*,3.1,-56.8,-2.5
C[C@@H]1CN([C@@H](C)CO)C(=O)c2c(c3ccccc3n2C)-c2ccccc2CO[C@H]1CN(C)CC1CCCCC1,.,.,.,.,2.9,.
CC(C)[C@H]1CC[C@@H](C)C(C(=O)c2ccccc2)C1=O (some centres undefined),0.3,.,57.6*,0.7,3.4,-1.3
C[C@@H]1CN([C@H](C)CO)C(=O)c2cc(NS(=O)(=O)c3ccc(F)cc3)ccc2O[C@@H](C)CCCCO[C@@H]1CN(C)S(=O)(=O)c1ccc(Cl)cc1,25.5*,.,-2.2,-4.1,-6.2,3.6
